H69AR growth 86K – proliferation blockers of H69AR lung cancer cells, primary screen, cell-based, human, 86K library; H69AR lung tumor viability, ATP luminescence, 72 h; hits give low values; viability, % at 10 µM; 6% of 85,000 active;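 active means viability at or below 40%; inactive means viability above 40%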;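 further: multidrug resistant small cell line overexpressing MRP-1 efflux transporter; 100% = mean luminescence of untreated control wells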
HUVEC inhibit – inhibitors of HUVEC proliferation, primary screen, cell-based, 384-well | CellTiter-Glo luminescence, 72 h; hits give low values | viability, % at 10 µM (by protocol) | 1.1% of 86,000 active;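 active means viability at or below 30%; inactive means viability above 30%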;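 further: 100% = median luminescence of DMSO-only cell control wells on each plate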
F-actin modifier – modifiers of F-actin cytoskeleton organization, primary screen, imaging, HUVEC, phalloidin staining, high-content imaging; HUVEC TNFa F-actin phalloidin imaging; AID 836, 2007; 0.18% of 91,000 active; inhibition, % at 2 µM;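 active means inhibition above the batch mean plus 3 SD and confirmed as a hit by visual image inspection, cut at about 30% in these data, passing the limit was not always enough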
PTK2B oligo ant – antagonists of Pyk2 self-association, primary screen, Q293 cells, FERM NanoBiT luminescence, HTS; 0.83% of 99,000 active; z-score (the deposit names both 25 µM and 10 µM); hits give low values;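 active means Z-score of -3 or lower, scaled per plate to the spread of control and sample wells; inactive means z-score above -3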;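 further: negative z-score means lost luminescence so less FERM oligomerization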
Target sequence (Q14289 whole entry, looked up): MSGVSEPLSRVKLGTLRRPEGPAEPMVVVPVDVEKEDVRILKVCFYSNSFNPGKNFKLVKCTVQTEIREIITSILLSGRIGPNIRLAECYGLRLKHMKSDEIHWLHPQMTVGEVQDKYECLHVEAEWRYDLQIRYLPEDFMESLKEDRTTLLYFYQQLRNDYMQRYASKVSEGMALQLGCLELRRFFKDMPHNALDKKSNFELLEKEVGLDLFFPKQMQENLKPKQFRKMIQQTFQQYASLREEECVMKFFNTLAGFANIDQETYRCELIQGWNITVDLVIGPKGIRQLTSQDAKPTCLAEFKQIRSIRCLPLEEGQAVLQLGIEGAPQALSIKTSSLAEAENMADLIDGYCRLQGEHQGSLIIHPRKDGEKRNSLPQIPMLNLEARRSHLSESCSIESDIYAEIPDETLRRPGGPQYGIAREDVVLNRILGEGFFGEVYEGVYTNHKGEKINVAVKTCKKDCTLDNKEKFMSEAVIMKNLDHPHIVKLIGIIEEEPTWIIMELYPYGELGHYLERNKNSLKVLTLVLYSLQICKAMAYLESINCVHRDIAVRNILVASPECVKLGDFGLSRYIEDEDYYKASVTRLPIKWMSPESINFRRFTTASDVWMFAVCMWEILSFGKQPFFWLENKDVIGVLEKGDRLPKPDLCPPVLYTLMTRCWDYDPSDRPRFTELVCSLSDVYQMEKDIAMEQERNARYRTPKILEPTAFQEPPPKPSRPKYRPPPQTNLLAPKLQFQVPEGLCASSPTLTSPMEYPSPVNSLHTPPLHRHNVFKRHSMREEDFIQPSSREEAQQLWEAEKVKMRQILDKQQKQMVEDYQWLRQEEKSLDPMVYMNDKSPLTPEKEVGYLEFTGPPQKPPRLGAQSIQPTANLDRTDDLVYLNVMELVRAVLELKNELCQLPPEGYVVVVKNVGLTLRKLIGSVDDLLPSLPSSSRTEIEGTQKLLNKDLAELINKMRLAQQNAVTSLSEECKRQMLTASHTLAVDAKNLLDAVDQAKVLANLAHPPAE
Jurkat viability – cytotoxicity toward Jurkat T cells, primary screen, cytotoxicity control, cell-based, Jurkat E6.1, 60K MLSMR library | 1.2% of 56,000 active | AID 463, 2006 | inhibition, % at 4 µM | Jurkat E6.1 viability, ATP luminescence, 48 h;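 active means inhibition above the mean inhibition of all tested compounds plus 3 SD, cut at about 28% in these data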
Lung fibro prol – antiproliferative effect on LL 47 fibroblasts – human, LL 47 cells, CellTiter-Glo luminescence, primary screen | LL 47 human lung fibroblast viability, ATP luminescence; hits give low values | 1.1% of 85,000 active | viability, % at 10 µM | AID 719, 2007;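 active means viability at or below 50% in the single dose screen; inactive means viability above 50%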;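 further: compound exposure lasted 72 h before the ATP readout; 100% = median luminescence of untreated cell-only wells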
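Assay system: human lung fibroblast line LL 47, low passage. Input: 1,150 fibroblasts seeded per well. Times: overnight cell rest, 72 h compound treatment at 37 °C. Evaluation: % viability of median cell-only signal. Technique: luminescent ATP detection, CellTiter-Glo. Control set: cell-only wells, no compound.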
* marks the source's active call; other numbers are inactive results; / = not tested or not shown. Hits are enriched below; roughly 6% of the tested compounds scored in any of these assays.

SMILES	H69AR growth 86K	HUVEC inhibit	F-actin modifier	PTK2B oligo ant	Jurkat viability	Lung fibro prol
CC(=O)Nc1ccc(S(=O)(=O)Nc2cccc(-c3nc4ccccc4o3)c2)cc1	77.5	86.0	/	-0.68	/	96.4
Cn1c(CC(=O)Nc2ccccc2C(F)(F)F)c(Sc2ccccc2)c2ccccc21	/	/	/	-0.53	/	/
COc1ccc(N2C(=O)CC(NC3CCCCNC3=O)C2=O)cc1 (centres undefined)	88.7	94.3	34.9*	-0.32	/	105.9
COCCOC(=O)c1c(C)nc(SCC(=O)Nc2ccc(C)cc2)c(C#N)c1-c1ccco1	53.5	77.1	/	-2.1	/	87.8
N#CC1=C(N)SC(N)=C(C#N)C1Cc1ccccc1	16.6*	73.1	14.0	0.4	5.4	93.7
COC(=O)Nc1sc2c(c1C(=O)NCc1ccco1)CCCC2	78.4	83.1	-11.0	0.42	4.1	93.3
CCOc1ccc(-c2cc(C(=O)O)c3ccccc3n2)c(OCC)c1	88.6	82.8	-2.4	-0.01	36.9*	96.2
Cc1ccc(-c2c(C)n([O-])c3c([n+]2=O)CCCC3)o1	98.4	101.3	0.2	0.33	/	103.1
Cc1ccc2c(c1)CCCN2C(=O)c1ccoc1C	34.0*	85.0	/	-0.12	21.7	102.8
CC(C)Oc1ccccc1C1CC(=O)Nc2c1c(=O)n(C)c(=O)n2C (centres undefined)	95.6	111.4	7.1	/	/	96.4
CCOc1ccc2nc(C)cc(Nc3ccc4c(c3)OCCO4)c2c1	/	/	68.2*	0.71	/	/
CCc1nnc(NC(=O)CSc2nnc(-c3ccccc3NC(=O)c3ccccc3)o2)s1	30.1*	86.6	-4.5	-2.96	0.1	58.6
CCOc1ccc(NC(=O)CSC2=C(C#N)C(c3ccc4c(c3)OCO4)CC(=O)N2)cc1 (centres undefined)	83.8	96.0	-10.2	-0.9	/	96.4
Cc1cc(NCCCn2ccnc2)n2ncc(-c3ccc(Cl)cc3)c2n1	19.4*	9.4*	-17.8	-1.09	/	22.0*
CC(C)n1c(SCC(=O)c2ccc3c(c2)OCCO3)nc2c1c(=O)n(C)c(=O)n2C	72.5	90.7	/	/	-14.7	88.1
CC(Oc1ccc(Cl)cc1Cl)c1nc(-c2ccc(NC(=O)c3ccccn3)cc2)no1 (centres undefined)	28.6*	44.9	-13.3	1.18	/	88.5
COc1cc(OC)cc(C(C(=O)NC2CCCCC2)N(C(=O)c2ccno2)c2ccccc2)c1 (centres undefined)	73.4	86.6	-2.1	-3.64*	/	91.4
Cc1nc(C)c(C(=O)Nc2ccc(Oc3ccccc3)cc2)o1	75.0	93.9	1.7	0.99	29.5*	95.6
COc1c(C)cccc1C(=O)Nc1cc(-c2nn3c(C)nnc3s2)ccc1C	/	/	-8.8	/	-7.3	/
CCOC(=O)c1ccc(NC(=O)CN2C(=O)C3C4C=CC(C4)C3C2=O)cc1 (centres undefined)	34.9*	93.8	-3.6	-0.13	/	99.8
CCN(CC)C(=O)CSc1nnc(CCCCCNC(=O)OC(C)(C)C)o1	94.6	106.4	-13.2	0.23	2.4	103.8
CC(C)(C)CC(C)(C)c1ccc(O)c(CN2CCN(CCC#N)CC2)c1	5.8*	96.6	4.4	-0.35	/	93.7
Cc1noc(C)c1COC(=O)c1ccccc1Sc1ccccc1C#N	89.2	104.1	-23.5	-1.08	12.3	89.2
CCNc1nc(SCCOc2ccc(C)cc2)nc(N(C)C)n1	31.4*	96.8	36.9	0.01	2.5	84.9
COc1cc(NC(=O)c2ccco2)c(OC)cc1NC(=O)c1cc(OC)c(OC)c(OC)c1	24.1*	71.4	-16.0	-0.01	-0.9	106.9
SMILES	H69AR growth 86K	HUVEC inhibit	F-actin modifier	PTK2B oligo ant	Jurkat viability	Lung fibro prol
CNC(=O)C1CC(=O)N(Cc2ccc3c(c2)OCO3)C(=Nc2ccc(OC)cc2)S1 (centres undefined)	80.0	91.8	5.6	-0.95	5.4	98.5
Cc1nc2c(C(=O)NCCC(C)C)c[nH]n2c(=O)c1Cc1ccccc1F	46.3	11.8*	-13.2	-1.8	/	102.4
Cc1cccc(C)c1Nc1nnc(SCc2cc([N+](=O)[O-])cc3c2OCOC3)s1	81.8	88.5	1.2	-1.42	/	99.1
COc1cccc(-n2sc3c(c2=S)-c2cc(OC)ccc2NC3(C)C)c1	/	/	2.4	-0.92	/	/
CCN(CC)CCOc1ccc2c(c1)C(=NO)c1cc(OCCN(CC)CC)ccc1-2	50.0	12.2*	-21.2	0.72	/	3.0*
CCCC1=Nc2cc(C(=O)NCCCOCC)ccc2Sc2ccccc21	33.0*	38.1	-46.2	-0.41	/	57.8
COc1cccc(NC(=O)Cc2nnc(SCC(=O)c3ccccc3)n2C)c1	31.5*	79.5	-4.7	0.55	1.2	86.8
COc1ccccc1C(=O)Nc1ccc(N2CCN(S(C)(=O)=O)CC2)cc1	95.4	102.4	-22.0	-0.4	-1.0	107.9
COC(=O)C1=C(N)c2c(F)cccc2C1(C#N)c1ccc(F)cc1 (centres undefined)	76.6	89.0	-13.2	-2.05	/	99.9
CCOC(=O)N1CCC(Nc2cc(C)nc3c(-c4ccccc4OC)c(C)nn23)CC1	37.1*	73.7	/	/	8.3	90.0
COc1ccc(C(=O)c2ccc(N3CCN(C4CC(=O)NC4=O)CC3)cc2)cc1F (centres undefined)	77.5	92.7	-22.1	0.71	0.9	96.7
CS(=O)(=O)c1nc(-c2ccccc2)cc(-c2ccccc2)c1C#N	1.5*	38.8	-0.6	-0.39	/	39.5*
CCOCCCNC(=S)N1C2CCC1CC(NC(=O)NC13CC4CC(CC(C4)C1)C3)C2 (centres undefined)	/	/	9.0	0.52	/	/
COc1ccc(Cl)cc1N1Cc2ccccc2C1	99.8	89.6	13.3	-1.14	/	96.0
Cc1ccc(OCc2nn3c(-c4ccco4)nnc3s2)cc1	94.0	96.0	6.9	1.13	2.6	111.5
COc1ccc(-c2nc(NC(=O)C3CCN(c4nc5ccccc5o4)CC3)sc2C)cc1	31.9*	59.4	-22.8	-0.06	18.2	85.6
COc1cccc(OCCn2cc(C(=O)c3ccco3)c3ccccc32)c1	57.8	70.0	-12.9	-2.08	3.0	93.5
Cc1cc(Nc2nc3ccccc3nc2Cl)n(-c2ccccc2C)n1	16.9*	108.7	-19.1	-1.18	/	91.7
O=[N+]([O-])c1nn(-c2ccc3c(c2)OCCO3)n(O)c1=Nc1ccc(Cl)cc1	/	/	-12.3	-3.44*	/	/
CCSc1nnc2n(N)c(=O)c3ccccc3n12	/	/	-2.2	/	/	/
CC1=C(C(=O)OCCOC(C)C)C(c2cccnc2)C2=C(CCCC2=O)N1 (centres undefined)	88.0	111.8	78.9*	-0.29	-4.0	101.2
CCn1cc([N+](=O)[O-])c(C(=O)N2N=C(c3ccc4ccccc4c3)CC2c2cc(Br)ccc2O)n1 (centres undefined)	14.0*	10.1*	9.2	-0.7	/	87.6

Screening results: PubChem, several laboratories
